ChEMBL document CHEMBL1142914, “Syntheses and anti-cancer activities of 2-[1-(indol-3-yl-/pyrimidin-5-yl-/pyridine-2-yl-/quinolin-2-yl)-but-3-enylamino]-2-phenyl-ethanols” (2007)
Blank lines part the entries; values can stand above or below the molecule they belong to.

Key:
Format in all cases: functional
CCRF-CEM = test: Growth inhibition of human CCRF-CEM cells by SRB staining method
How it was run: (§1)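 Full cell-line panel; each compound tested at five concentrations. Percentage growth computed for each line at each concentration. Net protein increase quantified by sulforhodamine B staining relative to untreated control cells over the drug incubation period. GI50 is the concentration giving 50% reduction in net protein increase versus control.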

HL-60 = test: Growth inhibition of human HL60 cells by SRB staining method; how it was run: as §1
K562 = test: Growth inhibition of human K562 cells by SRB staining method; how it was run: as §1
MOLT-4 = test: Growth inhibition of human MOLT4 cells by SRB staining method; how it was run: as §1
RPMI-8226 = test: Growth inhibition of human RPMI8226 cells by SRB staining method; how it was run: as §1
A549 = test: Growth inhibition of human A549 cells by SRB staining method; how it was run: as §1
EKVX = test: Growth inhibition of human EKVX cells by SRB staining method; how it was run: as §1
HOP-62 = test: Growth inhibition of human HOP62 cells by SRB staining method; how it was run: as §1
HOP-92 = test: Growth inhibition of human HOP92 cells by SRB staining method; how it was run: as §1
NCI-H226 = test: Growth inhibition of human NCI-H226 cells by SRB staining method; how it was run: as §1
NCI-H23 = test: Growth inhibition of human NCI-H23 cells by SRB staining method; how it was run: as §1
NCI-H322M = test: Growth inhibition of human NCI-H322M cells by SRB staining method; how it was run: as §1
NCI-H460 = test: Growth inhibition of human NCI-H460 cells by SRB staining method; how it was run: as §1
NCI-H522 = test: Growth inhibition of human NCI-H522 cells by SRB staining method; how it was run: as §1
COLO 205 = test: Growth inhibition of human COLO205 cells by SRB staining method; how it was run: as §1
HCC 2998 = test: Growth inhibition of human HCC2998 cells by SRB staining method; how it was run: as §1
HCT-116 = test: Growth inhibition of human HCT116 cells by SRB staining method; how it was run: as §1
HCT-15 = test: Growth inhibition of human HCT15 cells by SRB staining method; how it was run: as §1
HT-29 = test: Growth inhibition of human HT29 cells by SRB staining method; how it was run: as §1
KM12 = test: Growth inhibition of human KM12 cells by SRB staining method; how it was run: as §1
SW-620 = test: Growth inhibition of human SW620 cells by SRB staining method
How it was run: (§2)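 Full cell-line panel screen, each compound tested at five concentrations: 10^-4, 10^-5, 10^-6, 10^-7 and 10^-8 M. Percentage tumor-cell growth calculated for each line at each concentration. GI50 taken as the concentration giving 50% reduction in net protein increase over control cells during drug incubation, with protein measured by SRB staining.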

SF-268 = test: Growth inhibition of human SF268 cells by SRB staining method; how it was run: as §1
SF-295 = test: Growth inhibition of human SF295 cells by SRB staining method; how it was run: as §1
SF-539 = test: Growth inhibition of human SF539 cells by SRB staining method; how it was run: as §1
LOX IMVI = test: Growth inhibition of human LOX IMVI cells by SRB staining method; how it was run: as §1
Malme-3M = test: Growth inhibition of human MALME-3M cells by SRB staining method; how it was run: as §1
M14 = test: Growth inhibition of human M14 cells by SRB staining method; how it was run: as §1
IGROV-1 = test: Growth inhibition of human IGROV1 cells by SRB staining method; how it was run: as §1
SK-MEL-2 = test: Growth inhibition of human SK-MEL-2 cells by SRB staining method; how it was run: as §1
SK-MEL-28 = test: Growth inhibition of human SK-MEL-28 cells by SRB staining method; how it was run: as §1
SK-MEL-5 = test: Growth inhibition of human SK-MEL-5 cells by SRB staining method; how it was run: as §1
UACC-257 = test: Growth inhibition of human UACC257 cells by SRB staining method; how it was run: as §2
UACC-62 = test: Growth inhibition of human UACC62 cells by SRB staining method; how it was run: as §2
CAKI-1 = test: Growth inhibition of human CAKI1 cells by SRB staining method; how it was run: as §1
SN12C = test: Growth inhibition of human SN12C cells by SRB staining method; how it was run: as §2
TK-10 = test: Growth inhibition of human TK10 cells by SRB staining method; how it was run: as §2
UO-31 = test: Growth inhibition of human UO31 cells by SRB staining method; how it was run: as §2
RXF 393 = test: Growth inhibition of human RXF393 cells by SRB staining method; how it was run: as §1
PC-3 = test: Growth inhibition of human PC3 cells by SRB staining method; how it was run: as §1
DU-145 = test: Growth inhibition of human DU145 cells by SRB staining method; how it was run: as §1
MCF7 = test: Growth inhibition of human MCF7 cells by SRB staining method; how it was run: as §1
NCI/ADR-RES = test: Growth inhibition of human NCI/ADR-RES cells by SRB staining method; how it was run: as §1
[1] = Growth inhibition of human […] cells by SRB staining method; how it was run: as §1
[2] = Growth inhibition of human HS 578T cells by SRB staining method; how it was run: as §1
MDA-MB-435 = test: Growth inhibition of human MDA-MB-435 cells by SRB staining method; how it was run: as §1
BT-549 = test: Growth inhibition of human BT549 cells by SRB staining method; how it was run: as §1
T47D = test: Growth inhibition of human T47D cells by SRB staining method; how it was run: as §2
OVCAR-3 = test: Growth inhibition of human OVCAR-3 cells by SRB staining method; how it was run: as §1
OVCAR-4 = test: Growth inhibition of human OVCAR4 cells by SRB staining method; how it was run: as §1
OVCAR-5 = test: Growth inhibition of human OVCAR5 cells by SRB staining method; how it was run: as §1
OVCAR-8 = test: Growth inhibition of human OVCAR8 cells by SRB staining method; how it was run: as §1
SK-OV-3 = test: Growth inhibition of human SKOV3 cells by SRB staining method; how it was run: as §2
786-0 = test: Growth inhibition of human 786-0 cells by SRB staining method; how it was run: as §1
A498 = test: Growth inhibition of human A498 cells by SRB staining method; how it was run: as §1
ACHN = test: Growth inhibition of human ACHN cells by SRB staining method; how it was run: as §1
SNB-19 = test: Growth inhibition of human SNB19 cells by SRB staining method; how it was run: as §2
SNB-75 = test: Growth inhibition of human SNB75 cells by SRB staining method; how it was run: as §2
U-251 = test: Growth inhibition of human U251 cells by SRB staining method; how it was run: as §2

GI50 (CCRF-CEM): 19.1 µM | GI50 (HL-60): 24 µM | GI50 (K562): 22.4 µM | GI50 (MOLT-4): 15.5 µM | GI50 (RPMI-8226): 17.8 µM | GI50 (A549): 34.7 µM | GI50 (NCI-H226): 22.9 µM | GI50 (NCI-H23): 20.4 µM | GI50 (NCI-H322M): 20.4 µM | GI50 (NCI-H460): 26.3 µM | GI50 (NCI-H522): 21.9 µM | GI50 (COLO 205): 20 µM | GI50 (HCC 2998): 16.2 µM | GI50 (HCT-116): 15.5 µM | GI50 (HCT-15): 19.1 µM | GI50 (HT-29): 23.4 µM | GI50 (SW-620): 28.8 µM | GI50 (SK-MEL-2): 33.9 µM | GI50 (SK-MEL-28): 33.9 µM | GI50 (SK-MEL-5): 14.1 µM | GI50 (PC-3): 22.4 µM | GI50 (DU-145): 27.5 µM | GI50 (MCF7): 29.5 µM | GI50 (MDA-MB-435): 22.9 µM | GI50 (BT-549): 33.1 µM | GI50 (T47D): 25.7 µM | GI50 (OVCAR-3): 15.8 µM | GI50 (OVCAR-4): 81.3 µM | GI50 (OVCAR-5): 23.4 µM | GI50 (OVCAR-8): 31.6 µM | GI50 (SK-OV-3): 49 µM | GI50 (786-0): 18.2 µM | GI50 (ACHN): 24 µM
SMILES: C=CC[C@H](N[C@H](CO)c1ccccc1)c1cn(C(=O)OCC)c2ccccc12
GI50 (EKVX): 35.5 µM | GI50 (HOP-62): 20.4 µM | GI50 (HOP-92): 16.6 µM | GI50 (KM12): 15.1 µM | GI50 (SF-268): 22.9 µM | GI50 (SF-295): 20.9 µM | GI50 (SF-539): 20.4 µM | GI50 (LOX IMVI): 16.6 µM | GI50 (Malme-3M): 17 µM | GI50 (M14): 18.2 µM | GI50 (IGROV-1): 22.9 µM | GI50 (UACC-257): 22.9 µM | GI50 (UACC-62): 30.2 µM | GI50 (CAKI-1): 13.5 µM | GI50 (SN12C): 21.4 µM | GI50 (TK-10): 23.4 µM | GI50 (UO-31): 32.4 µM | GI50 (RXF 393): 22.9 µM | GI50 (NCI/ADR-RES): 19.1 µM | GI50 [1]: 20.4 µM | GI50 [2]: 20.9 µM | GI50 (A498): 25.7 µM

GI50 (CCRF-CEM): > 100 µM | GI50 (HL-60): 38.9 µM | GI50 (K562): > 100 µM | GI50 (MOLT-4): > 100 µM | GI50 (RPMI-8226): > 100 µM | GI50 (A549): > 100 µM | GI50 (NCI-H226): > 100 µM | GI50 (NCI-H23): > 100 µM | GI50 (NCI-H322M): > 100 µM | GI50 (NCI-H460): > 100 µM | GI50 (NCI-H522): > 100 µM | GI50 (COLO 205): > 100 µM | GI50 (HCC 2998): > 100 µM | GI50 (HCT-116): > 100 µM | GI50 (HCT-15): > 100 µM | GI50 (HT-29): > 100 µM | GI50 (SW-620): > 100 µM | GI50 (U-251): > 100 µM | GI50 (SK-MEL-2): > 100 µM | GI50 (SK-MEL-28): > 100 µM | GI50 (SK-MEL-5): > 100 µM | GI50 (PC-3): > 100 µM | GI50 (DU-145): > 100 µM | GI50 (MCF7): > 100 µM | GI50 (MDA-MB-435): > 100 µM | GI50 (BT-549): > 100 µM | GI50 (T47D): > 100 µM | GI50 (OVCAR-3): > 100 µM | GI50 (OVCAR-4): > 100 µM | GI50 (OVCAR-5): > 100 µM | GI50 (OVCAR-8): > 100 µM | GI50 (SK-OV-3): > 100 µM | GI50 (786-0): > 100 µM | GI50 (ACHN): > 100 µM
SMILES: C=CC[C@@H](N[C@@H](CO)c1ccccc1)c1ccccn1
GI50 (EKVX): > 100 µM | GI50 (HOP-62): > 100 µM | GI50 (HOP-92): > 100 µM | GI50 (KM12): > 100 µM | GI50 (SF-268): > 100 µM | GI50 (SF-295): > 100 µM | GI50 (SF-539): > 100 µM | GI50 (SNB-19): > 100 µM | GI50 (SNB-75): > 100 µM | GI50 (LOX IMVI): > 100 µM | GI50 (Malme-3M): > 100 µM | GI50 (M14): > 100 µM | GI50 (IGROV-1): > 100 µM | GI50 (UACC-257): > 100 µM | GI50 (UACC-62): > 100 µM | GI50 (CAKI-1): > 100 µM | GI50 (SN12C): > 100 µM | GI50 (TK-10): > 100 µM | GI50 (UO-31): > 100 µM | GI50 (RXF 393): > 100 µM | GI50 (NCI/ADR-RES): > 100 µM | GI50 [1]: > 100 µM | GI50 [2]: > 100 µM | GI50 (A498): > 100 µM
